Test results taken from ChEMBL document CHEMBL1671842, “Synthesis and antibacterial activity of a novel class of 15-membered macrolide antibiotics, "11a-azalides"” (2011).
≈ marks a conversion by molar mass, not a printed value.

Assays:
[1] = tested on: Streptococcus pneumoniae; assay: Antibacterial activity against erythromycin-resistant Streptococcus pneumoniae 205; format: functional
How it was run: (§1)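 MIC by broth microdilution following CLSI (formerly NCCLS) guidelines for S. pneumoniae.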

[2] = tested on: Streptococcus pneumoniae; assay: Antibacterial activity against erythromycin-susceptible Streptococcus pneumoniae ATCC 49619; format: functional; how it was run: as §1

CO[C@]1(C)C[C@H](O[C@H]2[C@H](C)[C@@H](O[C@@H]3O[C@H](C)C[C@H](N(C)C)[C@H]3O)[C@@](C)(O)C[C@@H](C)[C@H](O)[C@H](C)CN(C)C[C@H](COCc3ccccc3)OC(=O)[C@@H]2C)O[C@@H](C)[C@@H]1O
MIC [1]: 32 µg/mL (≈ 39.5 µM) | MIC [2]: 0.12 µg/mL (≈ 0.148 µM)

CO[C@]1(C)C[C@H](O[C@H]2[C@H](C)[C@@H](O[C@@H]3O[C@H](C)C[C@H](N(C)C)[C@H]3O)[C@@](C)(O)C[C@@H](C)[C@H](O)[C@H](C)CN(C)CCOC(=O)[C@@H]2C)O[C@@H](C)[C@@H]1O
MIC [1]: > 128 µg/mL | MIC [2]: 4 µg/mL (≈ 5.79 µM)

CO[C@]1(C)C[C@H](O[C@H]2[C@H](C)[C@@H](O[C@@H]3O[C@H](C)C[C@H](N(C)C)[C@H]3O)[C@@](C)(O)C[C@@H](C)[C@H](O)[C@H](C)CN(C)C[C@@H](COCc3ccccc3)OC(=O)[C@@H]2C)O[C@@H](C)[C@@H]1O
MIC [1]: 64 µg/mL (≈ 78.9 µM) | MIC [2]: 1 µg/mL (≈ 1.23 µM)

CO[C@]1(C)C[C@H](O[C@H]2[C@H](C)[C@@H](O[C@@H]3O[C@H](C)C[C@H](N(C)C)[C@H]3O)[C@@](C)(O)C[C@@H](C)[C@H](O)[C@H](C)CN(C)[C@@H](COCc3ccccc3)COC(=O)[C@@H]2C)O[C@@H](C)[C@@H]1O
MIC [1]: 128 µg/mL (≈ 158 µM) | MIC [2]: 2 µg/mL (≈ 2.47 µM)

CC[C@H]1OC(=O)[C@H](C)[C@@H](O[C@H]2C[C@@](C)(OC)[C@@H](O)[C@H](C)O2)[C@H](C)[C@@H](O[C@@H]2O[C@H](C)C[C@H](N(C)C)[C@H]2O)[C@](C)(OC)C[C@@H](C)C(=O)[C@H](C)[C@@H](O)[C@]1(C)O [CLARITHROMYCIN]
MIC [1]: > 128 µg/mL | MIC [2]: 0.03 µg/mL (≈ 0.0401 µM)
